Measured values as given in article PMC4658283 (Toxicology, 2015).
Where a name gives a salt, the structure may show the parent alone.

Assays:
Assay type in all cases: in vivo, rat
[1] = PCB 95 and OH-PCB tissue levels by GC-ECD
Summary of the method: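 Killed 4 h after last injection (~28 h post-PCB). Tissues homogenized with diatomaceous earth and extracted over Florisil. OH-PCBs analysed as methylated derivatives; splitless injection at 280°C; PCB 204 internal standard.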

[2] = system: CYP2B protein; test: Western blot analysis of CYP2B protein in liver and cortex microsomes; details: liver microsomes; 7 d exposure
[3] = Enantioselective analysis of PCB 95 in tissues; details: both experimental groups
[4] = both experimental groups dosed with PCB 95

CN1CCC[C@H]1c1cccnc1 [Nicotine, (−)-Nicotine hydrogen tartrate salt, reference compound]
effect of nicotine co-exposure on levels of the parent compound PCB 95 in tissues ([1]; nicotine 1 mg/kg/d s.c. 7 d plus PCB 95 6 mg/kg/d p.o., cortex, cerebellum, adipose, blood, liver, muscle): no effect

COc1c(Cl)c(Cl)c(-c2cc(Cl)ccc2Cl)c(Cl)c1OC [4,5-95, 4,5-dimethoxy-2,2′,3,5′,6-pentachlorobiphenyl]
detection of OH-PCB metabolite in blood and liver [1, 4]: detected

COc1c(Cl)cc(Cl)c(-c2cc(Cl)ccc2Cl)c1Cl [3-103, 3-Methoxy-2,2′,4,5′,6-pentachlorobiphenyl]
detection of OH-PCB metabolite in blood and liver [1, 4]: detected

Oc1cc(Cl)c(-c2cc(Cl)ccc2Cl)c(Cl)c1Cl [4-95, 2,2′,3,5′,6-pentachlorobiphenyl-4-ol]
detection of OH-PCB metabolite in blood and liver [1, 4]: detected

Oc1cc(Cl)c(-c2c(Cl)ccc(Cl)c2Cl)cc1Cl [4′-95]
detection of OH-PCB metabolite in blood and liver [1, 4]: detected

Clc1ccc(Cl)c(-c2c(Cl)ccc(Cl)c2Cl)c1 [PCB 95, 2,2′,3,5′,6-Pentachlorobiphenyl]
hepatic CYP2B protein levels relative to vehicle controls (densitometry, normalized to GAPDH) [2]: neither nicotine nor PCB 95 alone changed hepatic CYP2B levels
rank order of tissue EF values for PCB 95 [3]: blood (sample pooled across experimental groups) > liver > muscle (samples pooled within experimental groups) > cortex > adipose

Oc1cc(Cl)c(Cl)c(-c2cc(Cl)ccc2Cl)c1Cl [5-95, 2,2′,3,5′,6-pentachlorobiphenyl-5-ol]
detection of OH-PCB metabolite in blood and liver [1, 4]: detected
detection of metabolite in adipose tissue [1, 4]: detected as a minor metabolite
